The test system of one experiment is human motor neurons. The experiment is described as follows: Neuroprotection assay, ER stress induced by cyclopiazonic acid. The experiment is classed as cell-based. The note with it: for Motor neuron survival in response to ER stress: cyclopiazonic acid, 72 hours, 0.16–10 µM; for Motor neuron survival at low concentrations compared with AT-7519: low concentrations (<200 nM). The procedure, abridged: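 Motor neurons came from NCRM-1 iPSCs carrying a VAChT:TdTomato reporter, differentiated as embryoid bodies for 16 days. They were plated at 2000 cells/well on laminin/poly-ornithine in neurobasal medium with anti-mitotics, B-27, N-2 and GDNF, BDNF, IGF-1 and CNTF. After 48 h, cells were co-treated with cyclopiazonic acid and test compound (4-fold dilutions, 0.16–10 µM, triplicate wells) for 72 h. Calcein AM live cells were counted as % of DMSO-treated survivors.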

The target of another experiment is T1, WT human CDKL5 (Homo sapiens, UniProt O76039).
T1 sequence (O76039 1-960): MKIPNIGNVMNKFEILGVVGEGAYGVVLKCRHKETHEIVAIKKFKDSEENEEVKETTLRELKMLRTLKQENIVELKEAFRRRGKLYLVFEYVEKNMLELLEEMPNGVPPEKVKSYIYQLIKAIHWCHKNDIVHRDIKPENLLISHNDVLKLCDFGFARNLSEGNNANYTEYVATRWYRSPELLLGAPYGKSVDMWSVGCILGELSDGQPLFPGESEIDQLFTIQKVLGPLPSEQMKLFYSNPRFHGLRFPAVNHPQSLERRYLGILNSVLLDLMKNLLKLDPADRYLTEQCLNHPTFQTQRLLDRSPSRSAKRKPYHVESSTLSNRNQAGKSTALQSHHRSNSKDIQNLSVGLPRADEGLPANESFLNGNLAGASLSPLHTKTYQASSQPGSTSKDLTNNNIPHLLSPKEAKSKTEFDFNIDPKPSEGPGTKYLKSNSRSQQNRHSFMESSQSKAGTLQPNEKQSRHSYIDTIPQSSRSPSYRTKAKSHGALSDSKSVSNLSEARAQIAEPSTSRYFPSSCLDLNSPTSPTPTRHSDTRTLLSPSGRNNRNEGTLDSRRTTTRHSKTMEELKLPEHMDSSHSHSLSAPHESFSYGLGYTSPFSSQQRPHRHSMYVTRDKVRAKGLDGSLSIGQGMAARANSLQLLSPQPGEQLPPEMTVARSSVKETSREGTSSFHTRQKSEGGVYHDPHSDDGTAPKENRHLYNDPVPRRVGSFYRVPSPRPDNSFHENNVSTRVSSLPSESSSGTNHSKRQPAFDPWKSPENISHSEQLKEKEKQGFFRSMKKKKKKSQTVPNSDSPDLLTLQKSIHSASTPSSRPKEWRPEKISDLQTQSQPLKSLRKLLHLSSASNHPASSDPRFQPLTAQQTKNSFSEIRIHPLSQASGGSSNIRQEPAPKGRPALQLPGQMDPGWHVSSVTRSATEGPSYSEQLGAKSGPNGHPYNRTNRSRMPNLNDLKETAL
The experiment is described as follows: CDKL5 in vitro kinase assay. Type of experiment: biochemical. The note with it: 10 or 100 nM compound, 50 µM ATP, vs untreated WT CDKL5. In a few lines: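 FLAG-tagged WT human CDKL5, with a K42R kinase-dead control, was made by HeLa-lysate in vitro translation and purified on cobalt spin columns. Enzyme plus myelin basic protein substrate was incubated in kinase buffer with or without 50 µM ATP at 30 °C for 30 min, with test compound at 10 or 100 nM or DMSO. Read by ADP-Glo. Triplicate; one-way ANOVA with Dunnett's test.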

Experiment [1] concerns the target T2, CDKL5 (Homo sapiens, UniProt O76039).
T2 sequence (O76039 1-960): T1 sequence (O76039 1-960)
In words: CDKL5 NanoBRET in-cell target engagement assay. The experiment is classed as cell-based. For orientation: Bioluminescence resonance energy transfer reports proximity on the nanometre scale.

Another experiment addresses GSK3α (Homo sapiens, UniProt P49840). In words: GSK3α NanoBRET assay. The note with it: GSK3α NanoBRET IC50, tracer K8. The experiment is classed as cell-based.
The next experiment addresses GSK3β (Homo sapiens, UniProt P49841). In words: GSK3β NanoBRET assay. Type of experiment: cell-based. The conditions noted are these: GSK3β NanoBRET IC50, tracer K8.
The target of experiment [2] is T2, CDKL5. In words: CDKL5 split luciferase assay. The note with it: compound 2 vs compound 4. Type of experiment: binding. In a few lines:
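Luminescence-based competition binding assay: test compound displaces an active-site-dependent probe from CDKL5. Run as 12-point dose–response in duplicate to give IC50 values.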

The target in another experiment is T3, CDKL5 kinase domain (Homo sapiens, UniProt O76039, T169D/Y171E).
T3 sequence (O76039 1-303 T169D/Y171E): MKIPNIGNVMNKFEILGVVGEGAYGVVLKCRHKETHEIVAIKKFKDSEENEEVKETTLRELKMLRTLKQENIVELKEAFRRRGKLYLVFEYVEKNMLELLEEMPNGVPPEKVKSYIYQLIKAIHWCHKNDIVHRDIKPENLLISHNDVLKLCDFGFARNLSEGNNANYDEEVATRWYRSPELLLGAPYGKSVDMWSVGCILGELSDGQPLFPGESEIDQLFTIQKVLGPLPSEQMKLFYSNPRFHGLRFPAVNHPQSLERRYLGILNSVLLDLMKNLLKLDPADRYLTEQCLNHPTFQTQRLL
The experiment is described as follows: Thermal shift assay. Type of experiment: binding. The conditions noted are these: all concentrations evaluated (12.5, 25, or 50 µM). The procedure, abridged:
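The CDKL5 kinase domain (construct boundaries of 4BGQ) was used at 4 µM in 10 mM HEPES-NaOH pH 7.4, 500 mM NaCl with 5× SYPRO Orange. It was incubated with test compound at 12.5, 25 or 50 µM. Fluorescence was recorded on a real-time PCR instrument to derive melting-temperature shifts.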

The subject of a further experiment is S222 EB2 phosphorylation. In words: Western blot of S222 EB2 phosphorylation in rat primary cortical neurons. Type of experiment: cell-based. The note with it: 1 hour, 5 nM, 50 nM, 500 nM or 5 µM. In a few lines: (§1)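 Cortical neurons were taken from E18.5 Long Evans rat embryos (trypsin 0.25%, 15 min, 37 °C) and plated at 300,000/well on poly-D-lysine/laminin. At DIV11–14, cells were given 5 nM–5 µM test compound or DMSO for 1 h at 37 °C. Lysates were immunoblotted with ECL detection. pEB2 S222 was normalised to total EB2, pβ-catenin to total β-catenin, and CDKL5 to tubulin.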

The test system of experiment [3] is S33/37/T41 β-Catenin phosphorylation. The experiment is classed as cell-based. The note with it: rat primary cortical neurons, 1 hour, dose-response. In a few lines: as §1
In a further experiment the test system is CDKL5 expression. The experiment is described as follows: Western blot of CDKL5 expression in rat primary cortical neurons. The experiment is classed as cell-based. The conditions noted are these: 1 hour treatment. The procedure, abridged: as §1
On the technique in general: Immunoblotting shows a protein as a band on a membrane.

Another experiment has as its target DYRK1B (Homo sapiens, UniProt Q9Y463). In words: Radiometric HotSpot kinase assay. Type of experiment: biochemical. The conditions noted are these: enzymatic IC50 values. In a few lines:
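Window was taken from enzymatic IC50s. DYRK1B: radiometric HotSpot assay at ATP Km, 10-point dose–response. GSK3β: radiometric assay at ATP Km, 9-point dose–response.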

Structures are written as SMILES. “Also recorded” adds a separate entry of the source.

Sequence of GSK3α (P49840 whole entry): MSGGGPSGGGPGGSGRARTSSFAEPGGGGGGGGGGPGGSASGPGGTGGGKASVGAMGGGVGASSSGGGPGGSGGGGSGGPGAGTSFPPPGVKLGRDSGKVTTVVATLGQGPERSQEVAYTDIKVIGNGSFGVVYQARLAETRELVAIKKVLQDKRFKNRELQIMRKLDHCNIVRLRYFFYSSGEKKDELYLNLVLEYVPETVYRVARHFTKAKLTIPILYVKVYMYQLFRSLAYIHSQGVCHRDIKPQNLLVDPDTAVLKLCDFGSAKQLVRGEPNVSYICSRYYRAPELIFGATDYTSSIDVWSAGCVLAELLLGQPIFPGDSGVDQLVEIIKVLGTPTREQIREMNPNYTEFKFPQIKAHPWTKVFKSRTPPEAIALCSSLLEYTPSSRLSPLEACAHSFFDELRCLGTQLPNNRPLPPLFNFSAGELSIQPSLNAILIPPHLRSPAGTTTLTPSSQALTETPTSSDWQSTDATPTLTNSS
Sequence of GSK3β (P49841 whole entry): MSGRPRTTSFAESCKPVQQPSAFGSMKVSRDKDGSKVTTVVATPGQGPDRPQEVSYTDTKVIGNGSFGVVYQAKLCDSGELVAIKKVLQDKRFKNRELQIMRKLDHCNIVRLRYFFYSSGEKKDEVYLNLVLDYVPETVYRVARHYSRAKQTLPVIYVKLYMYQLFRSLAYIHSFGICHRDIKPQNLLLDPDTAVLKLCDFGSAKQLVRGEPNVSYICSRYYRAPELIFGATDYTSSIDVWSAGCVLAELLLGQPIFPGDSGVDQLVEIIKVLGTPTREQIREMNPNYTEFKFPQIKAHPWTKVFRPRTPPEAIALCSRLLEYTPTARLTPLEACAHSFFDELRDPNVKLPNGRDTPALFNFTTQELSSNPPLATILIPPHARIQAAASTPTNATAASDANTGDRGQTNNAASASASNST
Sequence of DYRK1B (Q9Y463 whole entry): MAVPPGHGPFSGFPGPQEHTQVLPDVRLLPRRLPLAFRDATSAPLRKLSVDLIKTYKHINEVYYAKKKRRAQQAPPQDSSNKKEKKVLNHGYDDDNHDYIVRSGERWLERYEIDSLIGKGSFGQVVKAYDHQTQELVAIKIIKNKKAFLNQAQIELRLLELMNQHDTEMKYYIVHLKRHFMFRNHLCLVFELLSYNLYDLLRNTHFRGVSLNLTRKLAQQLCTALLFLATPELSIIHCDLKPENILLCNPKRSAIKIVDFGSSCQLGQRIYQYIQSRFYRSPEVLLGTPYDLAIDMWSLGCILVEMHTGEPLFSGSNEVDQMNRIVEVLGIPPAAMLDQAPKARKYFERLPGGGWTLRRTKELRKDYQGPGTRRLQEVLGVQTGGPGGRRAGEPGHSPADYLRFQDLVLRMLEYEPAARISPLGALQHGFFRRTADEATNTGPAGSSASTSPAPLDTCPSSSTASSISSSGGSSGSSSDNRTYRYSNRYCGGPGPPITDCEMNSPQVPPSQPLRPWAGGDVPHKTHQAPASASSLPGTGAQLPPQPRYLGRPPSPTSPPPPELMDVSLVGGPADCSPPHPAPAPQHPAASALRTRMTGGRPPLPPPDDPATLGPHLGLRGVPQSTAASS

Turning to `O=C(NC1CCNCC1)c1n[nH]cc1NC(=O)c1c(Cl)cccc1Cl` [AT-7519, N-(4-piperidinyl)-4-(2,6-dichlorobenzoylamino)-1H-pyrazole-3-carboxamide, reference compound], the “Motor neuron survival in response to ER stress” value with human motor neurons is reported as “neuroprotective”.

Consider `CCN1CCN(Cc2ccc(NC(=O)Nc3ccc(Oc4cc(NC)ncn4)cc3)cc2C(F)(F)F)CC1` [AST-487, reference compound], for which the “Effect on CDKL5 kinase activity” value at WT human CDKL5 was “robust, dose-dependent inhibition”.

What is called IC50 is the concentration that gives 50% inhibition. Low values mean greater potency, high ones weaker potency. With `O=C(Nc1c[nH]nc1C(=O)NC1CCNCC1)c1cc(F)cc(F)c1` [Compound 2, 4-(3,5-difluorobenzamido)-N-(piperidin-4-yl)-1H-pyrazole-3-carboxamide], the IC50 was 4.6 nM against CDKL5 [1], under 30 nM against GSK3α and under 30 nM against GSK3β. For the same compound, the “Fold higher potency than compound 4 in split-luciferase CDKL5 assay” value at CDKL5 [2] is listed as about 130 fold. The “Change in melting temperature (ΔTm), CDKL5” value on CDKL5 kinase domain was over 6 °C. Also, the “Effect on CDKL5 kinase activity” value on WT human CDKL5 is on record as “robust, dose-dependent inhibition”. The “Phosphorylation of EB2 (S222)” value with S222 EB2 phosphorylation was “inhibited in a dose-dependent manner”. Besides, in experiment [3], the “Phosphorylation of β-catenin (S33/37/T41)” value is recorded as “reduced in a dose-dependent manner”. Also, in the experiment with CDKL5 expression, the CDKL5 expression result is recorded as “not altered”. Also, the “Motor neuron survival in response to ER stress” value with human motor neurons is given as “neuroprotective; also recorded: promote survival of motor neurons”. In addition, the “Motor neuron survival at low concentrations compared with AT-7519” value in the experiment with human motor neurons is “better promoted motor neuron survival than AT-7519”.

`CS(=O)(=O)CCNCc1ccc(-c2ccc3ncnc(Nc4ccc(OCc5cccc(F)c5)c(Cl)c4)c3c2)o1` [lapatinib, reference compound]: the “Effect on CDKL5 kinase activity” value at WT human CDKL5 is reported as “No significant difference”.

For `O=C(NCC1CCOCC1)c1n[nH]cc1NC(=O)c1c(F)cccc1F` [Compound 4, 4-(2,6-difluorobenzamido)-N-((tetrahydro-2H-pyran-4-yl)methyl)-1H-pyrazole-3-carboxamide], inhibition against CDKL5 [1] was half-maximal at 4400 nM (IC50). The “Fold less active than compound 2 in CDKL5 NanoBRET” value on CDKL5 [1] (compound 4 vs compound 2) is given as ~ 1000 ×. Further, the “Selectivity window between GSK3β and DYRK1B, the next most potently inhibited kinase” value on DYRK1B is 23 fold. Further, the “Effect on CDKL5 kinase activity” value at WT human CDKL5 is listed as “No significant difference”. Moreover, the “Phosphorylation of EB2 (S222)” value in the experiment with S222 EB2 phosphorylation is “only at the highest concentration”. In addition, the “Phosphorylation of β-catenin (S33/37/T41)” value in experiment [3] is “reduced in a dose-dependent manner”. Moreover, the CDKL5 expression entry in the experiment with CDKL5 expression was “not altered”. Further, in the experiment with human motor neurons, the “Motor neuron survival in response to ER stress” value is given as “neuroprotective; also recorded: promote survival of motor neurons” and the “Motor neuron survival at low concentrations compared with AT-7519” value was “better promoted motor neuron survival than AT-7519”.
